{"source": "ChEMBL document CHEMBL4043093", "about": "“2-Oxo-3, 4-dihydropyrimido[4, 5-d]pyrimidinyl derivatives as new irreversible pan fibroblast growth factor receptor (FGFR) inhibitors” (Eur J Med Chem, 2017)", "key": {"[1]": {"target": "RAC-alpha serine/threonine-protein kinase (Homo sapiens) (UniProt P31749)", "sequence (P31749 whole entry)": "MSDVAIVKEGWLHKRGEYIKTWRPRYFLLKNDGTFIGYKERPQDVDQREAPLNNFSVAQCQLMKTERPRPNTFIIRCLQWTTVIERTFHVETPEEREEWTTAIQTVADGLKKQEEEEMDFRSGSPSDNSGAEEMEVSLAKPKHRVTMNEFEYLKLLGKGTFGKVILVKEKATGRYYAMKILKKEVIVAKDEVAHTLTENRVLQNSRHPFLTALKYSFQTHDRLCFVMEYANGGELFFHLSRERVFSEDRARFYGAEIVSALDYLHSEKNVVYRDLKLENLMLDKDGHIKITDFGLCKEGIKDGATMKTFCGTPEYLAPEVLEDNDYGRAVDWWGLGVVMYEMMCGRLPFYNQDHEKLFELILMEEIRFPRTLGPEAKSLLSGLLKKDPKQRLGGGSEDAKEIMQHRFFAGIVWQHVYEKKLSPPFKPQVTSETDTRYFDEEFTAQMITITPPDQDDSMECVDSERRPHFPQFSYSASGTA", "test": "Inhibition of wild-type human partial length AKT1 expressed in Escherichia coli BL21 assessed as residual activity at 1000 nM after 30 mins by Kinomescan method relative to control"}, "[2]": {"target": "Fibroblast growth factor receptor 1 (Homo sapiens, UniProt P11362)", "test": "Inhibition of wild-type human partial length FGFR1 (P357 to V669 residues) expressed in Escherichia coli BL21 assessed as residual activity at 1000 nM after 30 mins by Kinomescan method relative to control"}, "[3]": {"target": "Activin receptor type-1B (Homo sapiens) (UniProt P36896)", "sequence (P36896 whole entry, the tested form may be a part)": "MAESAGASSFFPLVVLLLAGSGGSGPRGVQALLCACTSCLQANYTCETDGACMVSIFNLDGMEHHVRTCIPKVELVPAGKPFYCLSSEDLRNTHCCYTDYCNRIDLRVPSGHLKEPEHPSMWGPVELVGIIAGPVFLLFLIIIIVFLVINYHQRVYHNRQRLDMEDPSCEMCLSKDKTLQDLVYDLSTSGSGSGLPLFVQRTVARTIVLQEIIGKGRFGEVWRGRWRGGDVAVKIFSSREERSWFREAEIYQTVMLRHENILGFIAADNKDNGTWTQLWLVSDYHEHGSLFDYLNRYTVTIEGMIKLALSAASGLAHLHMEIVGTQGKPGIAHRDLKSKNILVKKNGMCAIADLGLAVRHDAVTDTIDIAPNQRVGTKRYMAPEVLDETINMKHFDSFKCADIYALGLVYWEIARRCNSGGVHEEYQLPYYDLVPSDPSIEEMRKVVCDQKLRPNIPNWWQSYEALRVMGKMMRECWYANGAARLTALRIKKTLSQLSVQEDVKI", "test": "Inhibition of wild-type human ACVR1B (S187 to I505 residues) expressed in Escherichia coli BL21 assessed as residual activity at 1000 nM after 30 mins by Kinomescan method relative to control", "in_short": "(§1)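 Single-point screen at a fixed 1 µM, run within a 456-kinase DiscoveRx KINOMEscan panel. Each kinase's read-out is Percent Control, i.e. signal relative to a control without compound. Hits were scored by a Percent Control < 35 cut-off, and an S(35) selectivity score was calculated across the non-mutant kinases.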"}, "[4]": {"system": "Mycobacterium tuberculosis", "test": "Inhibition of wild-type Mycobacterium tuberculosis partial length PKNB (M1 to G279 residues) expressed in HEK293 cells assessed as residual activity at 1000 nM after 30 mins by Kinomescan method relative to control", "assay_type": "cell-based", "in_short": "as §1"}, "[5]": {"target": "Serine/threonine-protein kinase N2 (Homo sapiens) (UniProt Q16513)", "test": "Inhibition of wild-type human partial length PKN2 (E634 to C984 residues) expressed in Escherichia coli BL21 assessed as residual activity at 1000 nM after 30 mins by Kinomescan method relative to control"}, "[6]": {"target": "Phosphatidylinositol 4-kinase beta (Homo sapiens) (UniProt Q9UBF8)", "test": "Inhibition of wild-type human full length PIK4CB (M1 to M828 residues) expressed in HEK293 cells assessed as residual activity at 1000 nM after 30 mins by Kinomescan method relative to control", "assay_type": "cell-based", "in_short": "(§2)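 Single-concentration screen at 1 µM across a 456-kinase KINOMEscan panel. The read-out is Percent Control for each kinase.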"}, "[7]": {"target": "Cyclin-dependent kinase 11B (Homo sapiens) (UniProt P21127)", "sequence (P21127 whole entry, the tested form may be a part)": "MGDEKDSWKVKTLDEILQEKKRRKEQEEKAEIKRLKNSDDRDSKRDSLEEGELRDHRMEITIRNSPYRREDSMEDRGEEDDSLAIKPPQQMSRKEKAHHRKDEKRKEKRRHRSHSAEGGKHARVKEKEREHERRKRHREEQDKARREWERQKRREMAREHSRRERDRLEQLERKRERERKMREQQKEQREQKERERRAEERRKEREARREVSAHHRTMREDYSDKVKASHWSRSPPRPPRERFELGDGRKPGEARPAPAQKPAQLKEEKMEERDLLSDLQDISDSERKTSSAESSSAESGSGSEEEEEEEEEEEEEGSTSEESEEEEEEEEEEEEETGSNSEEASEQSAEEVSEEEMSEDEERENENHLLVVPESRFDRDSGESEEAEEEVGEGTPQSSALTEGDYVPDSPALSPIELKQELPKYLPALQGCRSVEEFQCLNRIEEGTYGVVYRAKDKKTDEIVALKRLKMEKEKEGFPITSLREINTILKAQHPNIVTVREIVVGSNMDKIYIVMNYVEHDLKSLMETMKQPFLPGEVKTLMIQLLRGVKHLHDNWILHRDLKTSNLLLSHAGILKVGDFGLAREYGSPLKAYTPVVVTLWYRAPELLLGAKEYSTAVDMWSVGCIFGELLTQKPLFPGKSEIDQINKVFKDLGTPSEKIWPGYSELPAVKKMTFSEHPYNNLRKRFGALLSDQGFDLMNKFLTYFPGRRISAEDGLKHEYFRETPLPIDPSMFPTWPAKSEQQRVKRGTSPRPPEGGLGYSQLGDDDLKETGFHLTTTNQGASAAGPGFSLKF", "test": "Inhibition of wild-type human partial length CDK11 (M1 to N360 residues) expressed in Escherichia coli BL21 assessed as residual activity at 1000 nM after […] by Kinomescan method relative to control"}, "[8]": {"target": "Tyrosine-protein kinase Fer (Homo sapiens) (UniProt P16591)", "test": "Inhibition of wild-type human partial length FER (S542 to T822 residues) expressed in Escherichia coli BL21 assessed as residual activity at 1000 nM after 30 mins by Kinomescan method relative to control"}, "[9]": {"target": "Serine/threonine-protein kinase Sgk1 (Homo sapiens) (UniProt O00141)", "test": "Inhibition of wild-type human partial length SGK (I60 to L431 residues) expressed in HEK293 cells assessed as residual activity at 1000 nM after 30 mins by Kinomescan method relative to control", "assay_type": "cell-based"}, "[10]": {"target": "Serine/threonine-protein kinase 32A (Homo sapiens) (UniProt Q8WU08)", "test": "Inhibition of wild-type human full length YANK1 (M1 to L396 residues) expressed in HEK293 cells assessed as residual activity at 1000 nM after 30 mins by Kinomescan method relative to control", "assay_type": "cell-based"}, "[11]": {"target": "Tyrosine-protein kinase ABL2 (Homo sapiens) (UniProt P42684)", "test": "Inhibition of wild-type human ABL2 (A248 to G542 residues) expressed in Escherichia coli BL21 assessed as residual activity at 1000 nM after 30 mins by Kinomescan method relative to control", "in_short": "as §1"}, "[12]": {"system": "Mast/stem cell growth factor receptor Kit (Homo sapiens), P10721 [V559D,V654A]", "test": "Inhibition of human partial length KIT V559D/V654A double mutant (Y545 to D952 residues) expressed in Escherichia coli BL21 assessed as residual activity at 1000 nM after 30 mins by Kinomescan method relative to control", "in_short": "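KINOMEscan binding panel of 456 kinases, with the test compound at a single concentration of 1 µM. Read-out is Percent Control.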"}, "[13]": {"target": "Dual specificity mitogen-activated protein kinase kinase 4 (Homo sapiens) (UniProt P45985)", "sequence (P45985 whole entry, the tested form may be a part)": "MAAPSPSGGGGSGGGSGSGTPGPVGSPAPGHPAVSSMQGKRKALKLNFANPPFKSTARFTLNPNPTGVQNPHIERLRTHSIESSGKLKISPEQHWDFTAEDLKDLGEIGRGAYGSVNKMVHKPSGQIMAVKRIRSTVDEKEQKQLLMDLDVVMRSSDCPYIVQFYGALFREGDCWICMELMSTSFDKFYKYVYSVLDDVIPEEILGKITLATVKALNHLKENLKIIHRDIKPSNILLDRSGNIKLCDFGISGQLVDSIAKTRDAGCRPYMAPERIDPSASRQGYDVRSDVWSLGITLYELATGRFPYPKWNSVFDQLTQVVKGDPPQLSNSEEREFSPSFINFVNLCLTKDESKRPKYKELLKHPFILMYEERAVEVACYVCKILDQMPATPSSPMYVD", "test": "Inhibition of wild-type human partial length MEK4 (S84 to D399 residues) expressed in HEK293 cells assessed as residual activity at 1000 nM after 30 mins by Kinomescan method relative to control", "assay_type": "cell-based"}, "[14]": {"target": "MAP kinase-interacting serine/threonine-protein kinase 1 (Homo sapiens) (UniProt Q9BUB5)", "sequence (Q9BUB5 whole entry, looked up, the tested form may be a part)": "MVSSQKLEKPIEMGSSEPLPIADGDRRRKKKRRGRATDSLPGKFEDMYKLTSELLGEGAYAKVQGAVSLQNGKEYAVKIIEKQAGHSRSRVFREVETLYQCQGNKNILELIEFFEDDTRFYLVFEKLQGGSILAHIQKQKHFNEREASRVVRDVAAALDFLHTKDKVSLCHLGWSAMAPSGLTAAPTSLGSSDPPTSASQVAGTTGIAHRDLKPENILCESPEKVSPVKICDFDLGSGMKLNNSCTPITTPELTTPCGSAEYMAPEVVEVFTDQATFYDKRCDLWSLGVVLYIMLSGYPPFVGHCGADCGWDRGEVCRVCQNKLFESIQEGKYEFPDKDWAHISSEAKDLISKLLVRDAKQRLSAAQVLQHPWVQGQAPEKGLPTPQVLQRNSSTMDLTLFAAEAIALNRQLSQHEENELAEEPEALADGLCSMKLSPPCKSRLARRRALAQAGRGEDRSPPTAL", "test": "Inhibition of wild-type human full length MKNK1 (M1 to L424 residues) expressed in HEK293 cells assessed as residual activity at 1000 nM after 30 mins by Kinomescan method relative to control", "assay_type": "cell-based", "in_short": "as §2"}, "[15]": {"target": "Maternal embryonic leucine zipper kinase (Homo sapiens) (UniProt Q14680)", "sequence (Q14680 whole entry, looked up, the tested form may be a part)": "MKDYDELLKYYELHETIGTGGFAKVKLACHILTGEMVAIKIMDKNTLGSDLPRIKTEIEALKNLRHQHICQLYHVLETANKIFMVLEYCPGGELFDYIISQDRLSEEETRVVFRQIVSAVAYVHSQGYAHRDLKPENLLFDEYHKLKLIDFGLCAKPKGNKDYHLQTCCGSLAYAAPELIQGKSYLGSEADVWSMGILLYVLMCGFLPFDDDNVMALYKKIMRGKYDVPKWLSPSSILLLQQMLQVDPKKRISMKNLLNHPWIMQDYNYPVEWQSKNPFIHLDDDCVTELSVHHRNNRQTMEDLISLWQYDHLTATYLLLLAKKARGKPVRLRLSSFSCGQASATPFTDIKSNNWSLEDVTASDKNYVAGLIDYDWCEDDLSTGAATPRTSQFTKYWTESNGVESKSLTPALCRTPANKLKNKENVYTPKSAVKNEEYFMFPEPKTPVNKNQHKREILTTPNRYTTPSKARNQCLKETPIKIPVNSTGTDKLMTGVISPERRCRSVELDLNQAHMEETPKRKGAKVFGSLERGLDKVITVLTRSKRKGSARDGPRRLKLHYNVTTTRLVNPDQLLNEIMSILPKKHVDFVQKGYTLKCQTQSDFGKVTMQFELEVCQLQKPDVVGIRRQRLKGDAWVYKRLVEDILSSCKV", "test": "Inhibition of wild-type human full length MELK (M1 to V651 residues) expressed in Escherichia coli BL21 assessed as residual activity at 1000 nM after 30 mins by Kinomescan method relative to control", "in_short": "as §2"}, "[16]": {"system": "Tyrosine-protein kinase ABL1 (Homo sapiens), P00519 [M351T]", "test": "Inhibition of human phosphorylated ABL1 M351T mutant (S229 to K512 residues) expressed in HEK293 cells assessed as residual activity at 1000 nM after 30 mins by Kinomescan method relative to control", "assay_type": "cell-based", "in_short": "as §1"}, "[17]": {"target": "Macrophage colony-stimulating factor 1 receptor (Homo sapiens) (UniProt P07333)", "test": "Inhibition of wild-type human partial length CSF1R (I564 to S939 residues) expressed in Escherichia coli BL21 assessed as residual activity at 1000 nM after 30 mins by Kinomescan method relative to control"}, "[18]": {"target": "Tyrosine-protein kinase CSK (Homo sapiens) (UniProt P41240)", "sequence (P41240 2-450 limits assumed)": "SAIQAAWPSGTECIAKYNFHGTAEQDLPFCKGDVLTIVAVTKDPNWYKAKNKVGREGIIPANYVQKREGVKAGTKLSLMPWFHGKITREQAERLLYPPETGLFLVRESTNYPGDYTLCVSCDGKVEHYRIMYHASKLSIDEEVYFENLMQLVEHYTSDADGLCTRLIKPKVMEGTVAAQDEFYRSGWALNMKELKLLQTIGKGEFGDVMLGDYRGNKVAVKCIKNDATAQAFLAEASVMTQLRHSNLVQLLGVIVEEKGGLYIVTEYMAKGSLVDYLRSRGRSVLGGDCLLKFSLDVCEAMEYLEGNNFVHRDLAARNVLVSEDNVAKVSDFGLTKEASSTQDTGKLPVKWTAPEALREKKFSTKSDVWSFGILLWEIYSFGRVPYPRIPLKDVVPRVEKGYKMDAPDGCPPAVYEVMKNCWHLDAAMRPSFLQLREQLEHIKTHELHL", "test": "Inhibition of wild-type human full length CSK (M1 to L450 residues) expressed in Escherichia coli BL21 assessed as residual activity at 1000 nM after 30 mins by Kinomescan method relative to control", "in_short": "as §1"}, "[19]": {"target": "Serine/threonine-protein kinase OSR1 (Homo sapiens) (UniProt O95747)", "test": "Inhibition of wild-type human full length OSR1 (M1 to S527 residues) expressed in HEK293 cells assessed as residual activity at 1000 nM after 30 mins by Kinomescan method relative to control", "assay_type": "cell-based", "in_short": "as §2"}, "[20]": {"target": "Serine/threonine-protein kinase PAK 2 (Homo sapiens) (UniProt Q13177)", "sequence (Q13177 whole entry, the tested form may be a part)": "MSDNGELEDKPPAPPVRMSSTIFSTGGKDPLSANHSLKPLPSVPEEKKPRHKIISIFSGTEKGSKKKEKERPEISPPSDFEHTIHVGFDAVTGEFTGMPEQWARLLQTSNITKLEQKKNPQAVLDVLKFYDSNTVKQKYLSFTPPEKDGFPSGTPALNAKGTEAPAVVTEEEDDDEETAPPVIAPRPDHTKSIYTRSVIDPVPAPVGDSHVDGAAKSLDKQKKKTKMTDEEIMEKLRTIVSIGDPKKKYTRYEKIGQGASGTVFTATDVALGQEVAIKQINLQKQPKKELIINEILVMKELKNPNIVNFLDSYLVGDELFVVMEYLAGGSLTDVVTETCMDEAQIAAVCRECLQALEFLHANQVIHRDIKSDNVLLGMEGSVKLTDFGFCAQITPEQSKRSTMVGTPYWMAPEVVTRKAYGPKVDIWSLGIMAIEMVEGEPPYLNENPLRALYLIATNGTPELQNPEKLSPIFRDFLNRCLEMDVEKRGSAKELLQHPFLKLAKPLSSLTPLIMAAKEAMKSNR", "test": "Inhibition of wild-type human partial length PAK2 (P151 to R525 residues) expressed in Escherichia coli BL21 assessed as residual activity at 1000 nM after 30 mins by Kinomescan method relative to control"}, "[21]": {"target": "Inhibitor of nuclear factor kappa-B kinase subunit epsilon (Homo sapiens) (UniProt Q14164)", "test": "Inhibition of wild-type human full length IKK-epsilon (M1 to V716 residues) expressed in HEK293 cells assessed as residual activity at 1000 nM after 30 mins by Kinomescan method relative to control", "assay_type": "cell-based", "in_short": "as §2"}, "[22]": {"target": "Dual specificity mitogen-activated protein kinase kinase 5 (Homo sapiens) (UniProt Q13163)", "sequence (Q13163 whole entry, the tested form may be a part)": "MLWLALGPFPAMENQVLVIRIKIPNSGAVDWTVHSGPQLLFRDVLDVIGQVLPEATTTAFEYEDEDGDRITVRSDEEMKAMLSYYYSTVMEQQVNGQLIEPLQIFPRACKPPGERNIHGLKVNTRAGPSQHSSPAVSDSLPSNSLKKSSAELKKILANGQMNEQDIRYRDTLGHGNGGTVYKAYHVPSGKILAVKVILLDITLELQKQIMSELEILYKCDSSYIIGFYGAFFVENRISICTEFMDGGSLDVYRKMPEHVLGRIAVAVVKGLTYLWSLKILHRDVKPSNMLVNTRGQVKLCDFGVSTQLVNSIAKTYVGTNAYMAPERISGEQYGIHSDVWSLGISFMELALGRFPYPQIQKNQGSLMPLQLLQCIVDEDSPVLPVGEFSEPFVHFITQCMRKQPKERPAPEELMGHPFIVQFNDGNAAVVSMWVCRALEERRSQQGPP", "test": "Inhibition of wild-type human partial length MEK5 (L98 to P448 residues) expressed in HEK293 cells assessed as residual activity at 1000 nM after 30 mins by Kinomescan method relative to control", "assay_type": "cell-based"}}, "data": [{"smiles": "COc1cc(OC)c(Cl)c(N2Cc3cnc(Nc4ccc(F)cc4)nc3N(C3CCN(C(=O)/C=C/CN(C)C)CC3)C2=O)c1Cl", "values": [{"measurement": "Activity", "setting": "[1]", "value": 88, "unit": "%"}, {"measurement": "Activity", "setting": "[2]", "value": 0.6, "unit": "%"}, {"measurement": "Activity", "setting": "[3]", "value": 100, "unit": "%"}, {"measurement": "Activity", "setting": "[4]", "value": 100, "unit": "%"}, {"measurement": "Activity", "setting": "[5]", "value": 91, "unit": "%"}, {"measurement": "Activity", "setting": "[6]", "value": 96, "unit": "%"}, {"measurement": "Activity", "setting": "[7]", "value": 79, "unit": "%"}, {"measurement": "Activity", "setting": "[8]", "value": 67, "unit": "%"}, {"measurement": "Activity", "setting": "[9]", "value": 100, "unit": "%"}, {"measurement": "Activity", "setting": "[10]", "value": 100, "unit": "%"}, {"measurement": "Activity", "setting": "[11]", "value": 26, "unit": "%"}, {"measurement": "Activity", "setting": "[12]", "value": 99, "unit": "%"}, {"measurement": "Activity", "setting": "[13]", "value": 100, "unit": "%"}, {"measurement": "Activity", "setting": "[14]", "value": 88, "unit": "%"}, {"measurement": "Activity", "setting": "[15]", "value": 100, "unit": "%"}, {"measurement": "Activity", "setting": "[16]", "value": 47, "unit": "%"}, {"measurement": "Activity", "setting": "[17]", "value": 0.4, "unit": "%"}, {"measurement": "Activity", "setting": "[18]", "value": 100, "unit": "%"}, {"measurement": "Activity", "setting": "[19]", "value": 100, "unit": "%"}, {"measurement": "Activity", "setting": "[20]", "value": 100, "unit": "%"}, {"measurement": "Activity", "setting": "[21]", "value": 100, "unit": "%"}, {"measurement": "Activity", "setting": "[22]", "value": 90, "unit": "%"}]}]}
